We go through 2 molecules from ChEMBL document CHEMBL3526153, “Metabolism of gambogic acid in rats: a rare intestinal metabolic pathway responsible for its final disposition” (Drug Metab Dispos, 2011).

Data set [1] can be described thus: Drug metabolism in intestine (unknown origin) assessed as 10-alpha sulfonic gambogic acid formation. The class given is ADME, tissue-based. The procedure, abridged:
(§1)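 Intestinal contents from undosed rats homogenized in 5 mL water, spiked with 100 µL of 1.0 mg/mL GA, incubated at 37 °C about 24 h, in duplicate. 1 mL extracted with ethyl acetate. LC-MS/MS in negative ESI with SIM at m/z 709.3.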

The nature of data set [2]: Drug metabolism in Sprague-Dawley rat feces assessed as 10-OHGA formation at 4 mg/kg, iv measured over 24 hrs by LC-DAD-MS/MS analysis. The class given is ADME, organism-based. Further details: dose 4 mg/kg, route intravenous; call rule not given here. As to conditions: in vivo. The procedure, abridged: (§2)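 SD rats (250 ± 20 g), 4 mg/kg GA injection given i.v. via tail vein in 2 mL; feces from four rats pooled 0–24 h, stored -20 °C. Feces (0.6 g) homogenized in acetonitrile-water 50:50, sonicated, centrifuged, filtered, then extracted with ethyl acetate, dried under N2 at 40 °C, reconstituted in mobile phase. Gradient C18 LC, negative-ion ESI MS/MS.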

A short description of data set [3]: Drug metabolism in Sprague-Dawley rat feces assessed as formation of glucuronidation product at 4 mg/kg, iv measured over 24 hrs by LC-DAD-MS/MS analysis. The class given is ADME, organism-based. Conditions: in vivo. Also noted: dose 4 mg/kg, route intravenous. The procedure, abridged: as §2
Data set [4] relates to Liver microsome. Description: Drug metabolism in rat liver microsomes assessed as glucuronidation product formation at 50 uM preincubated for 10 mins followed by UDPGA addition for 2 hrs measured 2 hrs post NaOH treatment by LC-MS/MS analysis. The class given is ADME. The procedure, abridged:
(§3)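 Dried UDPGA microsomal incubate reconstituted in 0.1 M Tris pH 6.8. For enzymatic hydrolysis, about 830 units β-glucuronidase, 37 °C for 1 h; control without enzyme. For alkaline hydrolysis, with or without 0.5 M NaOH (10 µL), 2 h at room temperature, then neutralized with acetic acid to about pH 7. Analyzed by LC-MS/MS.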

Data set [5] can be described thus: Drug metabolism in Sprague-Dawley rat bile assessed as 10-alpha sulfonic gambogic acid formation of at 4 mg/kg, iv measured over 24 hrs by LC-DAD-MS/MS analysis. Conditions: in vivo. The class given is ADME, organism-based. Further details: dose 4 mg/kg, route intravenous. In outline: (§4)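 Four SD rats bile-duct cannulated under chloral hydrate anesthesia, allowed 1 h recovery, pre-dose bile taken. Dosed 4 mg/kg GA i.v. Bile collected on ice and pooled 0–24 h, stored -20 °C. Gradient C18 LC (acetonitrile/10 mM ammonium acetate), 40 °C column, negative-ion ESI MS/MS.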

Data set [6] can be described thus: Drug metabolism in Sprague-Dawley rat gut assessed as formation of 10-alpha sulfonic gambogic acid at 4 mg/kg, iv. The class given is ADME, organism-based. Further details: dose 4 mg/kg, route intravenous. Conditions: in vivo.
Data set [7] can be described thus: Drug metabolism in Sprague-Dawley rat feces assessed as formation of 9,10-epoxyl-gambogic acid at 4 mg/kg, iv measured over 24 hrs by LC-DAD-MS/MS analysis. The class given is ADME, organism-based. Further details: dose 4 mg/kg, route intravenous. As to conditions: in vivo. In outline:
as §2

A short description of data set [8]: Drug level in Sprague-Dawley rat feces at 4 mg/kg, iv measured over 24 hrs by LC-MS/MS analysis. The class given is ADME, organism-based. Also noted: dose 4 mg/kg, route intravenous. As to conditions: in vivo. The procedure, abridged: as §2
Data set [9] is described as follows: Drug metabolism in intestine (unknown origin) assessed as 10-beta sulfonic gambogic acid formation. The class given is ADME, tissue-based. In outline: as §1
Data set [10] relates to Liver microsome. Kind of data set: Drug metabolism in rat liver microsomes assessed as glucuronidation product formation at 50 uM preincubated for 10 mins followed by UDPGA addition for 2 hrs measured 1 hr post beta-glucuronidase treatment by LC-MS/MS analysis. The class given is ADME. The procedure, abridged:
as §3

A short description of data set [11]: Drug metabolism in rat liver microsomes assessed as SULT-mediated sulfonation. The class given is ADME.
The test system of data set [12] is Plasma. Kind of data set: Drug metabolism in Sprague-Dawley rat plasma assessed as 10-OHGA formation at 4 mg/kg, iv measured over 4 hrs by LC-DAD-MS/MS analysis. The class given is ADME, organism-based. Also noted: dose 4 mg/kg, route intravenous. Conditions: in vivo. In outline:
(§5)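 Six SD rats dosed 4 mg/kg GA i.v. via tail vein. Tail-vein blood taken before and 0.033–4 h post-dose into heparinized tubes, centrifuged 3000 × g 10 min at 4 °C, and plasma pooled 0–4 h. 1 mL extracted with 4 mL ethyl acetate, dried under N2 at 40 °C, reconstituted. Isocratic C18 LC (68% acetonitrile), negative-ion ESI MS/MS.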

Data set [13] in a line: Drug excretion in Sprague-Dawley rat feces at 2 mg/kg, iv measured within 48 hrs. The class given is ADME, organism-based. Also noted: dose 2 mg/kg, route intravenous. Conditions: read-out: Drug excretion.
Data set [14] is described as follows: Drug metabolism in Sprague-Dawley rat bile assessed as formation of 10-beta sulfonic gambogic acid at 4 mg/kg, iv measured over 24 hrs by LC-DAD-MS/MS analysis. Further details: dose 4 mg/kg, route intravenous. The class given is ADME, organism-based. As to conditions: in vivo. The procedure, abridged: as §4
The nature of data set [15]: Drug metabolism in Sprague-Dawley rat gut assessed as formation of 10-beta sulfonic gambogic acid at 4 mg/kg, iv. The class given is ADME, organism-based. Further details: dose 4 mg/kg, route intravenous. Conditions: in vivo.
The subject of data set [16] is Liver microsome. Description: Drug metabolism in rat liver microsomes assessed as 9,10-epoxyl-gambogic acid formation at 50 uM preincubated for 10 mins by LC-MS/MS analysis in absence of NADPH. The class given is ADME. The procedure, abridged:
(§6)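 GA 50 µM with rat liver microsomes 1.0 mg/mL in 0.1 M PBS pH 7.4, pre-incubated 10 min at 37 °C. Started with NADPH (6.0 mM final) and run 1 h at 37 °C. Controls lacked NADPH or microsomes; duplicate. Stopped with ice-cold acetonitrile, centrifuged, supernatant dried and reconstituted. Isocratic LC (65% acetonitrile), negative-ion ESI MS/MS.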

For data set [17], the system named is Plasma. Kind of data set: Drug level in Sprague-Dawley rat plasma at 4 mg/kg, iv measured over 4 hrs by LC-DAD-MS/MS analysis. The class given is ADME, organism-based. Also noted: dose 4 mg/kg, route intravenous. Conditions: in vivo. The procedure, abridged: as §5
A short description of data set [18]: Drug metabolism in rat liver microsomes assessed as CYP450-mediated 10-OHGA formation at 50 uM preincubated for 10 mins followed by NADPH addition measured after 1 hr by LC-DAD-MS/MS analysis. The class given is ADME. The procedure, abridged:
as §6

The nature of data set [19]: Retention time of the compound in Sprague-Dawley rat bile at 4 mg/kg, iv measured over 24 hrs by LC-DAD-MS/MS analysis. As to conditions: in vivo. Also noted: dose 4 mg/kg, route intravenous. The class given is ADME, organism-based. The procedure, abridged: as §4
Data set [20] can be described thus: Drug level in Sprague-Dawley rat urine at 4 mg/kg, iv measured over 24 hrs by LC-DAD-MS/MS analysis. The class given is ADME, organism-based. As to conditions: in vivo. Further details: dose 4 mg/kg, route intravenous. In outline:
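Urine collected from four SD rats and pooled 0–24 h after 4 mg/kg GA i.v. via tail vein; stored -20 °C until LC-MS/MS analysis (negative-ion ESI).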

In data set [21] the test system is Liver microsome. Description: Drug metabolism in rat liver microsomes assessed as glucuronidation product formation at 50 uM preincubated for 10 mins followed by UDPGA addition measured after 2 hrs by LC-MS/MS analysis. The class given is ADME. In outline:
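GA 50 µM with alamethicin-treated rat liver microsomes 1.0 mg/mL and saccharic acid-1,4-lactone 6 mM in 0.05 M Tris-HCl pH 7.4, pre-incubated 10 min at 37 °C. Started with UDPGA (6.0 mM) and run 2 h at 37 °C. Controls lacked UDPGA or microsomes; duplicate. Acetonitrile quench, gradient LC, negative-ion ESI MS/MS.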

Data set [22] can be described thus: Drug metabolism in rat liver microsomes assessed as CYP450-mediated 9,10-epoxyl-gambogic acid formation at 50 uM preincubated for 10 mins followed by NADPH addition measured after 1 hr by LC-DAD-MS/MS analysis. The class given is ADME. The procedure, abridged: as §6
The nature of data set [23]: Retention time of the compound in Sprague-Dawley rat bile treated with gambogic acid at 4 mg/kg, iv measured over 24 hrs by LC-DAD-MS/MS analysis. Also noted: dose 4 mg/kg, route intravenous. Conditions: in vivo. The class given is ADME, organism-based. The procedure, abridged:
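SD rats, n=4, bile-duct cannulated under chloral hydrate and allowed 1 h recovery. GA 4 mg/kg i.v.; bile collected on ice, pooled 0–24 h. C18 LC-DAD-MS/MS at 0.25 mL/min with acetonitrile gradient (38% to 80%) in 10 mM ammonium acetate, 40 °C, negative ESI.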

Data set [24] relates to Liver microsome. Description: Drug level in rat liver microsomes treated with gambogic acid at 50 uM preincubated for 10 mins followed by NADPH addition measured after 2 hrs in presence of GSH. The class given is ADME. In outline: (§7)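 GA 50 μM in 1.0 mL 0.1 M PBS pH 7.4 with GSH 5.0 mM and NADPH 6.0 mM (final). Line 7 uses rat liver microsomes 1.0 mg/mL; line 2 omits microsomes. Preincubated 10 min at 37 °C, started with NADPH, run 2 h at 37 °C, duplicate. Quenched with ice-cold acetonitrile and dried. LC-MS/MS in negative ESI, isocratic 65% acetonitrile / 10 mM ammonium acetate.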

The nature of data set [25]: Drug level in PBS buffer treated with gambogic acid at 50 uM preincubated for 10 mins followed by NADPH addition measured after 2 hrs in presence of GSH and absence of liver microsomes. The class given is physicochemical. In outline:
as §7

With `CC(C)=CCC[C@]1(C)C=Cc2c(O)c3c(c(CC=C(C)C)c2O1)O[C@]12C(=C[C@@H]4C[C@H]1C(C)(C)O[C@@]2(C/C=C(/C)C(=O)O)C4=O)C3=O` [GAMBOGIC ACID], the Drug metabolism entry in data set [1] is “metabolite_detected”; in data set [2] it was “metabolite_detected”; in data set [3], “metabolite_detected”; in the data set on Liver microsome [4], “metabolite_not_detected”; in [5], “metabolite_not_detected”; in [6] it was “metabolite_detected”. In addition, the Drug metabolism result in [7] is on record as “metabolite_detected”; in data set [9], “metabolite_detected”; with Liver microsome [10] it was “metabolite_not_detected”; in data set [11] it was “metabolite_not_detected”; with Plasma [12] it was “metabolite_detected”; in data set [14] it was “metabolite_not_detected”. In addition, the Drug metabolism result is “metabolite_detected” in [15]; “metabolite_not_detected” with Liver microsome [16]; “metabolite_detected” in data set [18]; “metabolite_detected” in the data set with Liver microsome [21]; “metabolite_detected” in data set [22]. The Drug uptake result in data set [8] was “Active”; in the data set on Plasma [17] it was “Active”; in data set [20], “Not Active”. For the same molecule, the dose excreted at 48 h in [13] stood at 1.04%. The Retention_time in [19] is 44.8 min.

Molecule `CC(C)=CCC[C@]1(C)C=Cc2c(O)c3c(c(CC=C(C)C)c2O1)O[C@]12C(C3=O)C(SC[C@H](NC(=O)CC[C@H](N)C(=O)O)C(=O)NCC(=O)O)[C@@H]3C[C@H]1C(C)(C)O[C@@]2(C/C=C(/C)C(=O)O)C3=O` (stereo not given in full) returned a Retention_time in data set [23] of 5.7 min. In addition, the Drug metabolism result (in the data set with Liver microsome [24]; in [25]) was “metabolite_detected” throughout.
